Test system: MS2 coat protein
Test: apparent Kd, MS2 coat protein; higher = weaker binding; RNA-MaP array; theophylline 2 mM where present
How it was run: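 Binding was read on Illumina sequencing-chip clusters where stalled E. coli RNA polymerase had transcribed each design. A titration of SNAP-549-labelled MS2 coat protein began at 0.7 or 1.5 nM and doubled to 3 µM, once without ligand and once with constant ligand, in 100 mM Tris-HCl pH 7.5, 80 mM KCl, 4 mM MgCl2, BSA, DTT, yeast tRNA and Tween-20. The apparent Kd is the median of filtered per-cluster binding-curve fits, based on green signal normalised to red-channel RNA signal and control-cluster median Fmax.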

[1] = designed as: ON switch for theophylline, no ligand
[2] = ligand present: theophylline, designed as: ON switch for theophylline
[3] = designed as: OFF switch for theophylline, no ligand
[4] = ligand present: theophylline, designed as: OFF switch for theophylline

Sequence | apparent Kd [1] | apparent Kd [2] | apparent Kd [3] | apparent Kd [4]
ACAAGUCCUCAUGAUACCAGCGAUGAGACAUAGUCUCAACAUGAGGAUCACCCAUGUAUUCGCCCUUGGCAGCAUACGGUUUUUG | 301 nM | 28.5 nM | – | –
UUCAGUACAACAGAUACCAGACAGUACUCUAAAUUGCAACAUGAGGAUCACCCAUGUAUAGUCCCUUGGCAGCUGUAAUGGGUGA | 114 nM | 174 nM | – | –
ACGACGCAUACAGAUACCAGUAGCCGAGAAACAUGAGGAUCACCCAUGUCGAGCGACAACUGCCCUUGGCAGCUGUAUGCGUCAG | 8.49 nM | 8.34 nM | – | –
GUUAUGGACCUGGAUACCAGCUGGUACAAGGGCGGUCUACAUGAGGAUCACCCAUGUGUCAGCCCUUGGCAGCCAGCAACCGGCA | – | – | 9.28 nM | 11.8 nM
UUUUUUAUCAUGGCGUAUCGGAAAACCGAUACCAGUACAGAAAUGUACCCUUGGCAGCGGCGUUUUACAUGAGGAUCACCCAUGU | – | – | 14.5 nM | 69.2 nM
UUUUUUAACAUGGCGUAUCGGAAAACCGAUACCAGUACAGAAAUGUACCCUUGGCAGCGGCGUUUUACAUGAGGAUCACCCAUGU | – | – | 29.4 nM | 193 nM
GGGCCUGUAAGCAGACCCACAGCGGGUGAUACCAGCAAUAAAACUUGCCCUUGGCAGCACACAGCUACAUGAGGAUCACCCAUGU | 43.2 nM | 83.2 nM | – | –
CAAUAAGUAACUGAUACCAGUGUACUGACAUGAGGAUCACCCAUGUUGGGUUUUGUUGUACACCCUUGGCAGCAGAAUCUUAUUG | – | – | 60.3 nM | 80.7 nM
AGACAUGAGGAUCACCCAUGUAGUAUGGAUACCAGAUCCAGAUUUAUCCCUUGGCAGCUGUGGUACAGCGAUGGAUCGCUCCUAG | – | – | 23.4 nM | 27.8 nM
UUCUACAUGAGGAUCACCCAUGUGGGUGAUACCAGCACUUUUUGGUGCCCUUGGCAGCACAUGAGAAUACCGUACGAUCGGUGAU | 376 nM | 615 nM | – | –
CUCCGAGGCUAUACUAUCCGCCUCUGUGAUACCAGAAUACCUAUAUUCCCUUGGCAGCAUCACAUGAGGAUCACCCAUGUGCCAU | – | 15.1 nM | – | –
UCCACAUGAGGAUCACCCAUGUAAUCAGAUACCAGUGACGAAAGUCACCCUUGGCAGCUGAUUACUUUAGUUCGAGGGUGUUUGA | – | – | 102 nM | 202 nM
AAUAAGCAGCUGCAAGGUGAUCCUGCAGAUACCAGCUAGGAAACUAGCCCUUGGCAGCUGCAACAUGAGGAUCACCCAUGUAAUA | – | – | 34.8 nM | 85.3 nM
AGCGCUGUGCAUGAUACCAGCUACAUGAGGAUCACCCAUGUGCGUCAGAAAUGACUGUGUAGCCCUUGGCAGCAUAAAGCAUGUA | – | – | 19 nM | 58.8 nM
AUGGUAGGACAGCACAUAUAAGCUUGUGAUACCAGCUAGAAAACUAGCCCUUGGCAGCACAUUACAUGAGGAUCACCCAUGUCCC | – | – | 51 nM | 75.7 nM
UACAUGAGGAUCACCCAUGUAUAGAGGGAUACCAGUGUCAGUGAGCACCCUUGGCAGCCCGCGAACAAUGGGUGCGCUAAAUAGU | – | – | 30.4 nM | 56.9 nM
AAUAUAAGUGUAAUUAUAUUUAUAUCUGAUACCAGACUCUCAUGUGUCCCUUGGCAGCAGUUACAUGAGGAUCACCCAUGUAUUA | 76 nM | 21.6 nM | – | –
UGAGAUCCUCAUGAUACCAGUGUACUACAUGAGGAUCACCCAUGUAGCAACAUCUGUAGACACCCUUGGCAGCAUGAGACCACGU | 18.3 nM | 23.7 nM | – | –

Sequence | apparent Kd [1] | apparent Kd [2] | apparent Kd [3] | apparent Kd [4]
AGCGCAGGUCCUGAUACCAGUGACAUGAGGAUCACCCAUGUCCGAUGGGCCUGCCUCUGACACCCUUGGCAGCAGGGCUUGUGCU | – | – | 23.7 nM | 29.8 nM
AGCGACAUGCGUGAUACCAGCUACAUGAGGAUCACCCAUGUCAGCAGGAAACUGCUGUGUAGCCCUUGGCAGCACAGUGCAUGUC | – | – | 12.7 nM | 24.7 nM
CGGUUUGUGAUGGAUACCAGCAGAGAGAAUGUUUAUCCUGACAUGAGGAUCACCCAUGUGUGCCCUUGGCAGCUGUUGUGGGCUG | – | – | 60 nM | 69 nM
CAUGUUGUUGAAGAUACCAGAUUCUGAACGUUCACAUGAGGAUCACCCAUGUAAGUCCGAGUCCCUUGGCAGCUUAUACAGGUGG | 53 nM | 14.7 nM | – | –
ACGACGCAUAGUGAUACCAGUACAACAUGAGGAUCACCCAUGUCACAUAUGUUGUAAUAGUGCCCUUGGCAGCACUAUGCGUCAG | 155 nM | 17.6 nM | – | –
UACAUGAGGAUCACCCAUGUAUGAAUGGAUACCAGAUAAAAUAAGGUCCCUUGGCAGCUAGUGAAUCGAGGGUGGGUAUCAUGUU | – | – | 10.5 nM | 11.2 nM
AAUCUGUCGGGUGAUACCAGCCUCGGCACGUCUCGUGCCGAACAUGAGGAUCACCCAUGUGGCCCUUGGCAGCACAUGACAAAUC | 258 nM | 88.6 nM | – | –
GAUCCUCAUACGGAUACCAGCGAAUAACAUGAGGAUCACCCAUGUAAUAAAGAAAAUAAAUGCCCUUGGCAGCCGAAUAGAUAGU | 166 nM | 69.4 nM | – | –
CUCUGAGUGAGCAAUCACUCAGAGGCGGAUACCAGCGAGGUCCAUCGCCCUUGGCAGCCGAACAUGAGGAUCACCCAUGUCGGUA | 10.1 nM | 16.6 nM | – | –
UGUAUGUGAUUUGAUACCAGACCAACUGGUAAAACAUGAGGAUCACCCAUGUAAACUUGGGUCCCUUGGCAGCAAAUCGCAUACU | 80.5 nM | 10.9 nM | – | –
GUCAGUAGAACAGAUACCAGUCAAAAGCUGUGAUCUCAUAACAUGAGGAUCACCCAUGUUGACCCUUGGCAGCUGUGGGCGAGGG | – | – | 19.6 nM | 64.6 nM
GCACCAGGUACGGAUACCAGCUGCCAUAGUUACAUGAGGAUCACCCAUGUGAUCUAUUGUAGCCCUUGGCAGCUGUACCUGGUGC | 104 nM | 92.4 nM | – | –
AGCGAUAUGCAUGAUACCAGCUACAUGAGGAUCACCCAUGUGCGUCAGUAAUGACUGUGUAGCCCUUGGCAGCAUAGAGCAUGUA | – | – | 37.6 nM | 70.4 nM
GAACAUGAGGAUCACCCAUGUAAAACAGAUACCAGUGAUAUAAUACACCCUUGGCAGCUGUAGCUGAAUAAUAAUUCCCUCAAGC | 15.5 nM | 18.4 nM | – | –
CAAACAUGAGGAUCACCCAUGUAAUCAGAUACCAGUGACGAAAGUCACCCUUGGCAGCUGAUUACUUUAGUUCUAAGGUGUUUGA | – | – | 92.6 nM | 56.6 nM
GUGUUUGUGUGAGAUACCAGUGAGGCCACAUGAGGAUCACCCAUGUCCCUCACUCCGGCCCACCCUUGGCAGCUCUUAUAGUAGU | – | – | 9.39 nM | 38.4 nM
GAGGGUGGGUCUCUAAUCCGUUUGACGGAUACCAGCGAGAGAUAUCGCCCUUGGCAGCCGACGACAUGAGGAUCACCCAUGUAAA | – | – | 15.6 nM | 101 nM
